Screening results (PubChem BioAssay)
STAT3 act-1: STAT3 signaling activation | U3A cells, IL-6 STAT3-luciferase reporter, luminescence; 100% = signal with IL-6 EC80 alone | activation (% of control), % at 5.6 µM | 190,000 compounds, 0.91% hits | AID 871;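 active = activation above the screen-wide mean of compound activation plus 3 SD, cut at about 130% in these data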
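Assay system – human STAT1-deficient U3A cells with stable STAT3-luciferase reporter · Also added – IL-6 (33 ng/mL) · Schedule – compound 1 h, then IL-6 6 h at 37 °C · Technique – reporter luminescence signal · Evaluation – % activation versus median of IL-6-stimulated wells · Benchmarks – IL-6-only wells as 100% reference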
PERK inhibitor: inhibitors of human PERK kinase; Q9NZJ5; CHO PERK-DD fusion, SEAP luminescence translation reporter; inhibition, % at 5.6 µM; 220,000 compounds, 0.17% hits; AID 1416;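 active = inhibition above the mean inhibition of all tested compounds plus 3 SD, set separately per screening campaign, cut at about 2.9% in these data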;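 note: PERK kinase domain activated by AP20187 dimerizer at 100 nM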
Target sequence (Q9NZJ5 whole entry, looked up, the tested form may be a part): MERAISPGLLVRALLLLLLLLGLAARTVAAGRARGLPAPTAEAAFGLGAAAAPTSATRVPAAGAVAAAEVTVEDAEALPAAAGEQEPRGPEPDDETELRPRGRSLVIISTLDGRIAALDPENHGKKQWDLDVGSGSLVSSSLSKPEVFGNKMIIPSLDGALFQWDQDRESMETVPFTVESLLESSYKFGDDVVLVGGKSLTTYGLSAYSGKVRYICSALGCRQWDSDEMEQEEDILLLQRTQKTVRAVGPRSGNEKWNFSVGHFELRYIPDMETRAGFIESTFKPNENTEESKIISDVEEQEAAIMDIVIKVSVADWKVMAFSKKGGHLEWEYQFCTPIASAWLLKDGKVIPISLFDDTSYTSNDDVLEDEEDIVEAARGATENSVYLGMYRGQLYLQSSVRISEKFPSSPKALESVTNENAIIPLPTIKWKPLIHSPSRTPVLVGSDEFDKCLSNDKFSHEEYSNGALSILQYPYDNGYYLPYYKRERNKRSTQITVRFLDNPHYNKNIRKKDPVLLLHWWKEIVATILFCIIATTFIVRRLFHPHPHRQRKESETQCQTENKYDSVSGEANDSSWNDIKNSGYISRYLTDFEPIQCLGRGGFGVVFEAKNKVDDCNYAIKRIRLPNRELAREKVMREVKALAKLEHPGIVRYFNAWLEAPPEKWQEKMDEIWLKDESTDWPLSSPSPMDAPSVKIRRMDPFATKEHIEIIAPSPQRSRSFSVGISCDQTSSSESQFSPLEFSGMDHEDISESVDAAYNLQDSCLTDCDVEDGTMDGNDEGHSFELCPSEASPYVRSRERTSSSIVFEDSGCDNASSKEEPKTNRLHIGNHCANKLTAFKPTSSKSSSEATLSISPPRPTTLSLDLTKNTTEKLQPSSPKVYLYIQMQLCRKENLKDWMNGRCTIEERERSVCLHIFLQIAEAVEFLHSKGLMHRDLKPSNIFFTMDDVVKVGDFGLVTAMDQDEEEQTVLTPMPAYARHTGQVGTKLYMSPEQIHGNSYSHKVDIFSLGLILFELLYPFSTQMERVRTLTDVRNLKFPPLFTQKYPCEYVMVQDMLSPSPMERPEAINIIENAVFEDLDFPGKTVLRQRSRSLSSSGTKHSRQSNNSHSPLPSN
STAT3 inh: STAT3 signaling inhibition; AID 862; inhibition, % at 5.5 µM; U3A cells, IL-6 STAT3-luciferase reporter, luminescence; host cell line lacks STAT1; 190,000 compounds, 0.89% hits;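 active = inhibition above the mean inhibition across all screened compounds plus 3 SD, cut at about 44% in these data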
STAT1 inh: inhibitors of IFN-gamma induced STAT1 signaling. inhibition, % at 5.5 µM. 200,000 compounds, 0.35% hits. NIH 3T3 STAT1-luciferase reporter, luminescence;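 active = inhibition above a set limit, the mean inhibition across all tested compounds plus 3 SD, cut at about 34% in these data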
STAT3 act-2: STAT3 activation, confirmation assay | shares compounds with STAT3 act-1 | U3A STAT3-luciferase reporter, IL-6 potentiation, luminescence; U3A cells lack STAT1; 100 means same as IL-6 alone | potentiation (% of control), % at 5.7 µM | 1,200 compounds, 64% hits;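 active = percent activation of the STAT3 luciferase reporter above a set limit taken from the earlier primary screen, cut at about 130% in these data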
NFkB act 2: counter-screen for STAT3 activators: NF-kappaB activation; shares compounds with STAT3 act-1; human cells, NF-kappaB reporter activation; activation (% of control), % at 5.7 µM; 1,200 compounds, 11% hits; AID 1309; in the data active = activation above about 120%;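 note: reporter induced by TNF-alpha stimulation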
STAT1 act STAT3c: STAT1 activation in STAT3 activator counter-screen; shares compounds with STAT3 act-1; NIH 3T3 STAT1-luciferase reporter, IFN-gamma, luminescence; activation (% of control), % at 5.7 µM; 1,200 compounds, 13% hits;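 active = activation above the solvent-only control well mean plus 3 SD, set per screening run, cut at about 120% in these data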
Of the large screens only hits and unclear results are named; the others gave an inactive call (follow-up assays come after a bar, where shown). Hits are enriched below; roughly 1.8% of the tested compounds scored in any of these assays.

Cc1cccc(C)c1Nc1nnc(SCc2nc3ccccc3s2)s1	none
O=C(CCC1CCCC1)Nc1ccc([N+](=O)[O-])cn1	none
Cc1cccc(NC(=S)N(CCCN2CCOCC2)C(C)c2cc3ccccc3o2)c1C (stereo not given)	none
Brc1ccccc1C1=Nn2c(nnc2-c2ccccc2)SC1	STAT3 act-1 137 | STAT3 act-2 140 | NFkB act 2 inactive | STAT1 act STAT3c inactive
CC(=O)N1CCN(c2ncnc3sc(-c4ccccc4)cc23)CC1	none
COc1ccc(NC(=S)Nc2ccc(S(=O)(=O)N3CCOCC3)cc2)c(OC)c1	none
O=c1oc2ccccc2c(Nc2cc3ccccc3cc2O)c1[N+](=O)[O-]	STAT3 act-1 141 | STAT3 act-2 171 | NFkB act 2 inactive | STAT1 act STAT3c inactive
Oc1ccc(N2CCN(c3ncnc4sc(-c5ccccc5)cc34)CC2)cc1	STAT3 act-1 159 | STAT3 act-2 inactive | NFkB act 2 inactive | STAT1 act STAT3c inactive
COc1ccc(COc2cc(-c3cccc(OC)c3)nc3ccc(NC(=O)C(C)C)cc23)cc1	none
CCN(CC)c1ccc(NC(=O)c2cc(Cl)ccc2OC)cc1	STAT3 act-1 162 | STAT3 act-2 151 | NFkB act 2 inactive | STAT1 act STAT3c inactive
Cc1[nH]c2ccccc2c1C1(O)C(=O)N(C(C)C)c2ccccc21 (stereo not given)	STAT3 act-1 137 | STAT3 act-2 inactive | NFkB act 2 inactive | STAT1 act STAT3c inactive
CCC(CC)C(=O)Nc1cccc(C(=O)Nc2ccc(S(=O)(=O)Nc3ccc(C)cc3)cc2)c1	none
Cc1sc(NC(=O)c2ccco2)c(CN2CCC(C)CC2)c1C	none
NC(=O)CSc1ccc(F)cc1	none
COC(=O)c1ccccc1N/C=C/C(=O)c1ccc(Br)cc1	none
O=C(NC1(O)C(=O)c2ccccc2C1=O)c1ccccc1	none
CCn1cc([N+](=O)[O-])c(C(=O)N2N=C(c3ccc4ccccc4c3)CC2c2ccccc2O)n1 (stereo not given)	STAT3 act-1 151 | STAT3 act-2 138 | NFkB act 2 inactive | STAT1 act STAT3c inactive
CCc1ccc(S(=O)(=O)ON2C(=O)c3ccccc3C2=O)cc1	none
C=CCC(C)(NCc1ccccc1)c1ccco1 (stereo not given)	none
O=S(=O)(Nc1nc2ccccc2s1)c1ccc(Br)s1	STAT3 act-1 142 | STAT3 act-2 134 | NFkB act 2 inactive | STAT1 act STAT3c inactive
CCN(CC)c1ccc2cc(C(C)=O)c(=O)oc2c1	none
COc1ccc(/C(N)=N/O)c(OC)c1	none
Cc1ccc(OCC(=O)Nc2ccc(N3CCN(C(=O)c4ccco4)CC3)cc2)cc1C	none
CSc1nnc2c3ccccc3c3ccccc3c2n1	STAT3 act-1 162 | STAT3 act-2 147 | NFkB act 2 inactive | STAT1 act STAT3c inactive
Oc1ccccc1-c1nnc(SCCN2CCOCC2)n1Cc1ccccc1	STAT3 act-1 168 | STAT3 act-2 147 | NFkB act 2 inactive | STAT1 act STAT3c inactive
Cc1ccc(/C=C/C(=O)N2CC(C)CC(C)C2)o1 (stereo not given)	none
CCOC(=O)c1c(C)[nH]c(C(=O)OCC(=O)Nc2cc(Cl)ccc2OC)c1C	STAT3 act-1 148 | STAT3 act-2 inactive | NFkB act 2 inactive | STAT1 act STAT3c inactive
Cc1cccc(OCC(=O)NC(=S)Nc2ccc(S(=O)(=O)NC3CCCCC3)cc2)c1	none
C(=N\Nc1nc2ccccc2[nH]1)/c1ccc2ncccc2c1	none (no result: STAT3 act-1, STAT3 inh, STAT1 inh)
CCOC(=O)c1nc(-c2ccc(OC)c(OC)c2)no1	none
O=C(NCc1ccncc1)C(=O)N/N=C/c1cccnc1	none
COc1ccccc1/C=N/NC(=O)C1=NNC(c2ccccc2)(c2ccccc2)C1	STAT3 act-1 149 | STAT3 act-2 inactive | NFkB act 2 inactive | STAT1 act STAT3c inactive
CCN(C(=S)Nc1cccnc1)c1cccc2ccccc12	STAT3 act-1 137 | STAT3 act-2 inactive | NFkB act 2 inactive | STAT1 act STAT3c inactive
Clc1ccc(Nc2nc(-c3cccnc3)cs2)cc1	STAT3 act-1 192 | STAT3 act-2 179 | NFkB act 2 122 | STAT1 act STAT3c 139
Cn1c(CN2CCCC2)nc2cc(NC(=O)c3ccc(Cl)cc3)ccc21	none
CCOC(=O)CN1C=C(c2ccc3ccccc3n2)C(C[N+](=O)[O-])c2ccccc21 (stereo not given)	STAT3 act-1 157 | STAT3 act-2 136 | NFkB act 2 inactive | STAT1 act STAT3c inactive
COc1ccc(C(=O)Nn2cnnc2)cc1OC	none (no result: STAT3 act-1, STAT3 inh, STAT1 inh)
Cn1nc(-c2ccc(Cl)cc2)c2cc(C(=O)N3CCN(C(=O)c4ccco4)CC3)sc21	STAT3 act-1 150 | STAT3 act-2 inactive | NFkB act 2 inactive | STAT1 act STAT3c inactive
CC(Oc1ccc(Cl)cc1)c1ccnc(N)n1 (stereo not given)	none
O=C1C=C(Nc2ccc(Cl)cc2)CC(c2ccccc2)C1 (stereo not given)	none
COc1ccc(-c2nnc(Nc3nc4c(OC)cccc4s3)o2)cc1	STAT3 act-1 159 | STAT3 act-2 137 | NFkB act 2 inactive | STAT1 act STAT3c inactive
CC(C)SCC(=O)Nc1ncc2c(n1)-c1ccccc1CC2	none
COc1ccc(S(N)(=O)=O)cc1C(N)=O	none
COCCN(C(=S)Nc1cc(C)cc(C)c1)C(C)c1ccco1 (stereo not given)	none
Cc1[nH]c2ccccc2c1C1(O)C(=O)N(Cc2ccc3c(c2)OCO3)c2ccccc21 (stereo not given)	STAT3 act-1 137 | STAT3 act-2 134 | NFkB act 2 inactive | STAT1 act STAT3c inactive
COc1cc(/C=N/NC(=O)CC23CC4CC(CC(C4)C2)C3)cc(Br)c1OCC(=O)N(C)C	none
Cc1ccccc1NC(=O)COC(=O)c1cc(=O)c2ccccc2o1	none
COCCNC(=O)c1n[nH]c2ccccc12	none
COc1cccc(Cn2cc(C(=O)NCCN(C)C)nn2)c1	none
Oc1ccccc1-c1nc(N2CCN(Cc3ccccc3)CC2)c2ccccc2n1	STAT3 act-1 146 | STAT3 act-2 141 | NFkB act 2 inactive | STAT1 act STAT3c inactive
CSc1ccccc1C(=O)N1CCc2ccccc2C1	none
COc1ccc(-c2cc(C(F)(F)F)n3ncc(C(=O)Nc4c(C)n(C)n(-c5ccccc5)c4=O)c3n2)cc1	none
CCN1CCN(C(=O)c2cc3c(-c4ccc(Cl)cc4)nn(C)c3s2)CC1	STAT3 act-1 152 | STAT3 act-2 134 | NFkB act 2 inactive | STAT1 act STAT3c inactive
